This is an account of results in ChEMBL document CHEMBL5696442, “Discovery of type II inhibitors of TGFβ-activated kinase 1 (TAK1) and mitogen-activated protein kinase kinase kinase kinase 2 (MAP4K2)” (J Med Chem, 2015).

Assay [1] deals with T1, Mitogen-activated protein kinase kinase kinase 7 (Homo sapiens) (UniProt O43318).
T1 sequence (whole entry): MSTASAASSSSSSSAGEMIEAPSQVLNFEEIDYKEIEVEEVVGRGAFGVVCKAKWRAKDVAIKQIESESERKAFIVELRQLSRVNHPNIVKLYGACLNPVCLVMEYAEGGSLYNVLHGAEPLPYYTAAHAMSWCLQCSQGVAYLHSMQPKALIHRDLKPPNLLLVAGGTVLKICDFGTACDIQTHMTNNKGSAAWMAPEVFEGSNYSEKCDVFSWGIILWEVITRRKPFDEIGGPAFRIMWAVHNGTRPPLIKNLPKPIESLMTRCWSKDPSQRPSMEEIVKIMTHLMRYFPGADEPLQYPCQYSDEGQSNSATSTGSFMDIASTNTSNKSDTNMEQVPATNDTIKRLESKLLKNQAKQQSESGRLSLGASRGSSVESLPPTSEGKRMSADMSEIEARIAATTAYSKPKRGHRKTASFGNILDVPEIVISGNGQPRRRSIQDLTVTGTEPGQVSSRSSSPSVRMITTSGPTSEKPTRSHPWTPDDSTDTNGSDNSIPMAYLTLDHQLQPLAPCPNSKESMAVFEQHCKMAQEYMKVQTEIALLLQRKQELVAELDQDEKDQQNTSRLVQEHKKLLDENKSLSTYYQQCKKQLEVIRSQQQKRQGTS
Kind of assay: Inhibition of TAK1 Lys2 labeling site in human Huh-7 cell lysate at 1 uM by KiNativ Profiling analysis relative to control. The class given is subcellular.

Assay [2] has as its target Proto-oncogene tyrosine-protein kinase Src (Homo sapiens, UniProt P12931). Kind of assay: Inhibition of SRC ACT labeling site in human A-375 cells at 5 uM by KiNativ Profiling analysis relative to control. It counts as cell-based.
The target in assay [3] is Ephrin type-B receptor 2 (Homo sapiens, UniProt P29323). Kind of assay: Inhibition of EphB2 (unknown origin) ACT labeling site by KiNativ Profiling analysis.
The target of assay [4] is RAC-gamma serine/threonine-protein kinase (Homo sapiens) (UniProt Q9Y243). Nature of the assay: Inhibition of AKT3 ATP Loop labeling site in human A-375 cells at 0.5 uM by KiNativ Profiling analysis relative to control. It counts as cell-based. The method, boiled down:
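Live A375 melanoma cells were treated with compound at 5 or 0.5 μM, then lysed. The lysates were labeled with a lysine-reactive ATP or ADP-biotin probe. Kinase protection from probe labeling was measured by KiNativ.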

Assay [5] has as its target T2, Serine/threonine-protein kinase greatwall (Homo sapiens) (UniProt Q96GX5).
T2 sequence (whole entry): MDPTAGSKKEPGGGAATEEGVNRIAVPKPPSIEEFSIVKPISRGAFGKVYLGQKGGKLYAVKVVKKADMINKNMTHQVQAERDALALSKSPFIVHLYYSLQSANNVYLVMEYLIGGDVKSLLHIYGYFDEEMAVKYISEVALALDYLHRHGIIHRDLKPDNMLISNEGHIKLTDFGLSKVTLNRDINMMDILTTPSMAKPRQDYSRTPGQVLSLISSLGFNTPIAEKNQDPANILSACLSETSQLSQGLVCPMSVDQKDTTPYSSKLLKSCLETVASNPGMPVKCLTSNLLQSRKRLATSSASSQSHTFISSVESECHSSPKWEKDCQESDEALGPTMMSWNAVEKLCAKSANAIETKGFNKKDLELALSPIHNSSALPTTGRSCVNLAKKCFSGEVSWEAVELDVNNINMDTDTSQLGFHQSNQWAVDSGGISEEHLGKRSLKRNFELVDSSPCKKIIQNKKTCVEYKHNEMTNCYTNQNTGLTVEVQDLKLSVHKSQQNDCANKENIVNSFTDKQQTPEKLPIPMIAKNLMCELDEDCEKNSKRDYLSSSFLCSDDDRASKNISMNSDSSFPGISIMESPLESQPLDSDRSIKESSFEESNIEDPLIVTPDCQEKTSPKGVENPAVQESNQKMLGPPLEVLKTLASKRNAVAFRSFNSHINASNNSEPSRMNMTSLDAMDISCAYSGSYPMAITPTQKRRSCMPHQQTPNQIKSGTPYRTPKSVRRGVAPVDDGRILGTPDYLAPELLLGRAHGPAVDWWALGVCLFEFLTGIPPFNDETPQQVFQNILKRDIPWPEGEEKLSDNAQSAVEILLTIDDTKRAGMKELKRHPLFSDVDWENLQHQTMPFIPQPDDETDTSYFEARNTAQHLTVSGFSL
Nature of the assay: Inhibition of MASTL ATP Loop labeling site in human A-375 cells at 0.5 uM by KiNativ Profiling analysis relative to control. It counts as cell-based.

In assay [6] the target is Cyclin-dependent kinase 16 (Homo sapiens) (UniProt Q00536). Kind of assay: Inhibition of PCTAIRE1 Lys1 labeling site in human A-375 cells at 0.5 uM by KiNativ Profiling analysis relative to control. It counts as cell-based.
Assay [7] concerns the target Serine/threonine-protein kinase ATR (Homo sapiens) (UniProt Q13535). Kind of assay: Inhibition of ATR ATP labeling site in human A-375 cells at 0.05 uM by KiNativ Profiling analysis relative to control. It counts as cell-based.
Assay [8] concerns the target Focal adhesion kinase 1 (Homo sapiens) (UniProt Q05397). Kind of assay: Inhibition of FAK Lys1 labeling site in human A-375 cells at 0.05 uM by KiNativ Profiling analysis relative to control. The class given is cell-based.
Assay [9] deals with Serine/threonine-protein kinase 38-like (Homo sapiens) (UniProt Q9Y2H1). Nature of the assay: Inhibition of NDR2 Lys1 labeling site harbouring DTGHIYAMKILR in human A-375 cells at 0.05 uM by KiNativ Profiling analysis relative to control. It counts as cell-based.
Assay [10] has as its target Phosphatidylinositol 4,5-bisphosphate 3-kinase catalytic subunit beta isoform (Homo sapiens) (UniProt P42338). Nature of the assay: Inhibition of PIK3CB ATP labeling site in human A-375 cells at 0.05 uM by KiNativ Profiling analysis relative to control. It counts as cell-based.

Sequence of Ephrin type-B receptor 2 (P29323 whole entry): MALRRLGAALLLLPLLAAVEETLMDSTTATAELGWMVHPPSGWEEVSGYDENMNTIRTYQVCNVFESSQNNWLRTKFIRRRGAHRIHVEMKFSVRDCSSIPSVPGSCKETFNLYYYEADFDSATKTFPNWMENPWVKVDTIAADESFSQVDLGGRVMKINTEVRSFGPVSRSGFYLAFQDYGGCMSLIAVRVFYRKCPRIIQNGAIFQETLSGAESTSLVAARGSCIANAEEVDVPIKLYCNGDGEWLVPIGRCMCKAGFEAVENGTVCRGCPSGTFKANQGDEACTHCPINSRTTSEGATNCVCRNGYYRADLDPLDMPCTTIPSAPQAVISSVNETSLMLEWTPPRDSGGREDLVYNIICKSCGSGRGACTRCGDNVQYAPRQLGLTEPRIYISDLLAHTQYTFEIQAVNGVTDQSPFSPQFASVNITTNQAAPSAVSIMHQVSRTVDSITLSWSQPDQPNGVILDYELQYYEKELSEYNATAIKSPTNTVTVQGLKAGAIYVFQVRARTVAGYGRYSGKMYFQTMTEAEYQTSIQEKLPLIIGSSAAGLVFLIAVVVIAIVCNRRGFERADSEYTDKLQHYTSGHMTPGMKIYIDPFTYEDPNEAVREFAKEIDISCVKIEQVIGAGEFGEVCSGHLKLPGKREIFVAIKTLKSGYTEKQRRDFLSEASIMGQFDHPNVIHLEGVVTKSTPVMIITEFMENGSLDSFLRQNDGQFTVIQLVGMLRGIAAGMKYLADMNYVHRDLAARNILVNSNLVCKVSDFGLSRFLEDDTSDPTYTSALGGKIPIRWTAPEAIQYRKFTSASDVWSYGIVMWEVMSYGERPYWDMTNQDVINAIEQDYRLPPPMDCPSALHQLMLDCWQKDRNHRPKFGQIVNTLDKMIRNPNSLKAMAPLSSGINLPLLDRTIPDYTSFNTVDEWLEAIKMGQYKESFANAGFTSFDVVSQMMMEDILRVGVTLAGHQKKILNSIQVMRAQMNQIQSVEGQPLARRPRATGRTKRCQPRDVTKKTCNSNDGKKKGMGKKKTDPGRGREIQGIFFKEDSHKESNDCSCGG
Sequence of Proto-oncogene tyrosine-protein kinase Src (P12931 2-536 limits assumed): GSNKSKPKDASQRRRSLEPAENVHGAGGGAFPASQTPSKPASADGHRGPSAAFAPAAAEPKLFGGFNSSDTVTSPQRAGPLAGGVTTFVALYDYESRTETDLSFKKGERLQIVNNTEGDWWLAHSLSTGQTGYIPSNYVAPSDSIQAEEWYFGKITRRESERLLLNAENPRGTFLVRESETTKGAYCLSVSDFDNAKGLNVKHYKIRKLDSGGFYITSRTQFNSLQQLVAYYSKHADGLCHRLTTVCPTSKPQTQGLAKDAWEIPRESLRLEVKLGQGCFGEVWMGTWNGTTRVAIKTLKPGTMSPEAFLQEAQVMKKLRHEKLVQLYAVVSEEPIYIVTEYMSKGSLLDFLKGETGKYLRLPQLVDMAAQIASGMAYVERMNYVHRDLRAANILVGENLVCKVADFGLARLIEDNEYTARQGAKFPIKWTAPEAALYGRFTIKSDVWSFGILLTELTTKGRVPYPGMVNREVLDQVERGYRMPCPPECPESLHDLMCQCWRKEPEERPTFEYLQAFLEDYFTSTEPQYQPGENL
Sequence of Cyclin-dependent kinase 16 (Homo sapiens) (Q00536 whole entry): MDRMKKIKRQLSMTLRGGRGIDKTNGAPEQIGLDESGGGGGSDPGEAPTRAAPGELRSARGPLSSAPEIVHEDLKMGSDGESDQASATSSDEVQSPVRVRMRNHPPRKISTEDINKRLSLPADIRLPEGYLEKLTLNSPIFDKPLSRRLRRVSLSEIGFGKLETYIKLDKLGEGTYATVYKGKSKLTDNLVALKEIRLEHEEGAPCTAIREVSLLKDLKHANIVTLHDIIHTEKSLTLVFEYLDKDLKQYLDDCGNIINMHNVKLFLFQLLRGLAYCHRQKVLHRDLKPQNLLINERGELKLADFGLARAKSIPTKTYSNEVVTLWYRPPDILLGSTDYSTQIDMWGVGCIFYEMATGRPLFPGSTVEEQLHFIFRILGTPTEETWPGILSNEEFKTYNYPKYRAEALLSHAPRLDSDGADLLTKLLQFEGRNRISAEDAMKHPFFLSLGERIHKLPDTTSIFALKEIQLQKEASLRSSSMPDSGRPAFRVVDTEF
Sequence of Focal adhesion kinase 1 (Homo sapiens) (Q05397 2-1052 limits assumed): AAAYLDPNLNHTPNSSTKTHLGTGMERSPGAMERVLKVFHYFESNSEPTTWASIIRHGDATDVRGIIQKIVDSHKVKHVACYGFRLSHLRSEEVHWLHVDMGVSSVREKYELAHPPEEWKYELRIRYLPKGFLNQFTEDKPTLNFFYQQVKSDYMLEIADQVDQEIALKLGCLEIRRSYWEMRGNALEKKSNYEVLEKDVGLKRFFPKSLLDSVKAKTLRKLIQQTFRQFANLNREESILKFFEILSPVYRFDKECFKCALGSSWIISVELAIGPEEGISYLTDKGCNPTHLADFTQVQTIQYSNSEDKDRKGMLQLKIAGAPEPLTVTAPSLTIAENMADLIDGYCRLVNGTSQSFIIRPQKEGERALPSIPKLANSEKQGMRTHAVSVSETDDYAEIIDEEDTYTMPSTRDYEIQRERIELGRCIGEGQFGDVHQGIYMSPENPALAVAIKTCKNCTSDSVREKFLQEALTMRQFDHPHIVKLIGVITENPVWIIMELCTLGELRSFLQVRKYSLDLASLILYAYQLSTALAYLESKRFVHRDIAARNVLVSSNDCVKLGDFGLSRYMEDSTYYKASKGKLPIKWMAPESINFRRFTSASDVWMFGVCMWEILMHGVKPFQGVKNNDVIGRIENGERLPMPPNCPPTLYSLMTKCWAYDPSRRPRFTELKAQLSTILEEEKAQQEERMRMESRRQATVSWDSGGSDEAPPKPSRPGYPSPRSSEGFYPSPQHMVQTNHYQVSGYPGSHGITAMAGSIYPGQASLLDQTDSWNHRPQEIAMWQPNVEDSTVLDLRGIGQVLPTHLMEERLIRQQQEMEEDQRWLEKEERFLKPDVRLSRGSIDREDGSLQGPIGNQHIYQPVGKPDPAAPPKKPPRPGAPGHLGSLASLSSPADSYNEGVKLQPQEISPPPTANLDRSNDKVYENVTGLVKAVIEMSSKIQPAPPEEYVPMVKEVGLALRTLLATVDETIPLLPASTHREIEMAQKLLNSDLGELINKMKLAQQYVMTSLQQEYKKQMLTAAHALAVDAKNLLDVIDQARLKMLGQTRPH
Sequence of Phosphatidylinositol 4,5-bisphosphate 3-kinase catalytic subunit beta isoform (Homo sapiens) (P42338 whole entry, looked up, canonical isoform): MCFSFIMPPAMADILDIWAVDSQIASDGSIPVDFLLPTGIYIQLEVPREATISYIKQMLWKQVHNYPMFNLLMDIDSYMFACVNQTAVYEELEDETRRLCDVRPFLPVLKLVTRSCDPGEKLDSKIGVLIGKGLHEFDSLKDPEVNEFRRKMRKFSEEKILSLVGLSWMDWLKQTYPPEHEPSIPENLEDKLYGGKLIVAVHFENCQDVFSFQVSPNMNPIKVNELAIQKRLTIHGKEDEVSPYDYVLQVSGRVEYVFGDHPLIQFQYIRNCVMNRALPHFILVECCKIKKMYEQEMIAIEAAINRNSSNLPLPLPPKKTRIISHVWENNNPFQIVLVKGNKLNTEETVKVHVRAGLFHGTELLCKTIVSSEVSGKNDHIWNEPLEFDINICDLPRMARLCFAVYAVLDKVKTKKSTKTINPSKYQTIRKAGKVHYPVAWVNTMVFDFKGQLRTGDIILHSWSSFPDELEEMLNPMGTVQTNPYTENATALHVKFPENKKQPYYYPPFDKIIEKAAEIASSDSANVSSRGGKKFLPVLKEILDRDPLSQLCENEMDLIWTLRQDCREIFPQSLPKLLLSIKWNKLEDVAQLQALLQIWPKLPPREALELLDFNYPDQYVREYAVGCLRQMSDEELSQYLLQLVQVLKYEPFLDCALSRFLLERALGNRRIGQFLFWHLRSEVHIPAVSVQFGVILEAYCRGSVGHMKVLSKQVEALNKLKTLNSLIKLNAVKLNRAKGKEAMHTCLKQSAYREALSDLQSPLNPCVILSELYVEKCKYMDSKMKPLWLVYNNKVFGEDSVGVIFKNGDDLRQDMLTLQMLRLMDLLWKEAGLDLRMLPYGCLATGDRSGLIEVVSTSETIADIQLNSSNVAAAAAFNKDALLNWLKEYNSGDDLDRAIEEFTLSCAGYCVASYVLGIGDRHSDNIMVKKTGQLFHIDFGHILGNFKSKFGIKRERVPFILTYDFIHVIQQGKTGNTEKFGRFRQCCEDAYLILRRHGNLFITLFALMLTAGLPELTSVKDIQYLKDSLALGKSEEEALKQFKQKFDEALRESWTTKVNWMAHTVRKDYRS
Sequence of RAC-gamma serine/threonine-protein kinase (Homo sapiens) (Q9Y243 whole entry): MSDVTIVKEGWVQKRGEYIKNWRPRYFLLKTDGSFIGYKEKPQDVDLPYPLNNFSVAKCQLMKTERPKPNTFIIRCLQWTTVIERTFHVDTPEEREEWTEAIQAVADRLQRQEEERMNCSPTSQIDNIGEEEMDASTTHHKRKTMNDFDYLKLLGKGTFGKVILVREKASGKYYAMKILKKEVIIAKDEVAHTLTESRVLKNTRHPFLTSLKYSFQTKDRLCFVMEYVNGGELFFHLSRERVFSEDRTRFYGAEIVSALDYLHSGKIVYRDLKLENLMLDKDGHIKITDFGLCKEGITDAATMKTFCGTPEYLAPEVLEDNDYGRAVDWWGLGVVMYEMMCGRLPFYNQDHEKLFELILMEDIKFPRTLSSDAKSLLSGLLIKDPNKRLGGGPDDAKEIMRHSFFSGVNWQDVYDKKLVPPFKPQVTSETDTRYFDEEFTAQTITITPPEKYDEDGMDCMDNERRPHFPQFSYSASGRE

In the case of `CNc1cc(Oc2cc(C(=O)Nc3cc(N4CCN(C)CC4)cc(C(F)(F)F)c3)ccc2C)ncn1`, in assay [1], the inhibition (usually the drop in the measured response relative to a control, in per cent) was determined as 7%.

On to `CCN1CCN(Cc2ccc(NC(=O)c3ccc(C)c(/C=C/c4cnc5[nH]ccc5c4OC)c3)cc2C(F)(F)F)CC1`, for which the inhibition was more than 99% in assay [2]; 25.1% in assay [4]; 0.2% in assay [5]; 30.2% in assay [6]; -7.3% in [7]; 4.7% in assay [8]. Moreover, the inhibition was -0.9% in [9] and 38.5% in assay [10]. Further, the midpoint of inhibition in assay [3], the IC50, lay at 0.075 µM.

`CNc1cc(Oc2cc(C(=O)Nc3cc(-n4cnc(C)c4)cc(C(F)(F)F)c3)ccc2C)ncn1`: the inhibition in assay [1] is 29.3%.

In the case of `CCN1CCN(Cc2ccc(NC(=O)c3ccc(C)c(Oc4ccnc5[nH]ccc45)c3)cc2C(F)(F)F)CC1`, the inhibition was 89.6% in assay [2]; -1.8% in assay [4]; 11.4% in assay [5]; 47.7% in assay [6]; 7.9% in assay [7]; 1% in assay [8]. For the same compound, the inhibition in assay [9] came out at 5.4%; in [10], 3.1%. In addition, in assay [3], the IC50 (commonly the concentration needed to halve the response being measured) came to 0.672 µM.
